Test [1] addresses Translocator protein (Rattus norvegicus, UniProt P16257). In words: Displacement of [3H]PK 11195 from peripheral-type benzodiazepine receptor in rat kidney mitochondrial membranes. In kind it is cell membranes, Membrane. (In general: In a radioligand displacement assay an active substance lowers the binding of a labelled ligand.)
In test [2] the test system is GABA-A receptor / central benzodiazepine receptor (Rattus norvegicus). The test is described as follows: Displacement of [3H]flumazenil from central benzodiazepine receptor in rat cerebral cortex membranes at 10 uM. Particulars: Membrane.
Test [3] deals with Translocator protein (Rattus norvegicus) (UniProt P16257). In words: Displacement of 2-(2-(4-fluorophenyl)-1H-indol -3-yl)-N-(6-(7-nitrobenzo[c][1, 2,5]oxadiazol-4-ylamino)hexyl )-2-oxoacetamide from peripheral type benzodiazepine receptor in rat C6 glioma cells at 10 uM. In kind it is cell-based. The essentials:
(§1)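 Subconfluent rat C6 glioma cells in DMEM preincubated 30 min with PK 11195 or Ip (10 µM to 100 µM range), then stained with fluorescent PBR ligand at final 10 µM in culture medium, 30 min, 37 °C, 5% CO2. PBS wash, 4% paraformaldehyde fixation, fluorescence microscopy; displacement of cytoplasmic (mitochondrial) staining judged visually.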

The target is the same in test [4]. The test is described as follows: Displacement of 2-(2-(4-fluorophenyl)-1H-indol -3-yl)-N-(6-(7-nitrobenzo[c][1, 2,5]oxadiazol-4-ylamino)hexyl )-2-oxoacetamide from peripheral type benzodiazepine receptor in rat C6 glioma cells at 50 uM. In kind it is cell-based. In a few lines:
as §1

Active and inactive are the calls of the source. No cut-off for these calls is given here.

Experimental findings from ChEMBL document CHEMBL1139846, “New fluorescent 2-phenylindolglyoxylamide derivatives as probes targeting the peripheral-type benzodiazepine receptor: design, synthesis, and biological evaluation” (J Med Chem, 2007) are described below.

Translocator protein, sequence (P16257 whole entry, looked up): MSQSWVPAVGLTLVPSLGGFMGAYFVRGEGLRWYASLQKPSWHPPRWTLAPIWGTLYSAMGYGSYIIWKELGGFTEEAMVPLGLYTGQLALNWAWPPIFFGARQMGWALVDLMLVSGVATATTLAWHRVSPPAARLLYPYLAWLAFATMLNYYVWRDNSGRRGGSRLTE
Translocator protein (Rattus norvegicus), sequence (P16257 whole entry, looked up): as above

`CCCN(CCC)C(=O)Cc1c(-c2ccc(Cl)cc2)nc2ccc(Cl)cn12` [ALPIDEM]: affinity in test [1] was put at a Ki of 0.5 nM.
On the same count and under the same terms, for `O=C(NCCNc1ccc([N+](=O)[O-])c2[n-][o+]nc12)C(=O)c1c(-c2ccc(F)cc2)[nH]c2ccccc12` the value was 835 nM.
On to `O=C(NCCCCCCNc1ccc([N+](=O)[O-])c2nonc12)C(=O)c1c(-c2ccc(F)cc2)[nH]c2ccccc12`, for which the Ki in test [1] turned out to be 12 nM. The compound also returned an inhibition in test [2] of less than 10%.
For the compound `CCC(C)N(C)C(=O)c1cc2ccccc2c(-c2ccccc2Cl)n1` (stereo unspecified), the outcome in test [3] was Active.
In test [2], `O=C(NCCNc1ccc([N+](=O)[O-])c2nonc12)C(=O)c1c(-c2ccc(F)cc2)[nH]c2ccccc12` gave an inhibition of less than 10%.
Take `O=C(NCCCCNc1ccc([N+](=O)[O-])c2nonc12)C(=O)c1c(-c2ccc(F)cc2)[nH]c2ccccc12`: in test [1], the Ki came out at 23 nM. The compound also displayed an inhibition in test [2] of less than 10%.
For `O=C(NCCCCCCNc1ccc([N+](=O)[O-])c2nonc12)C(=O)c1c(-c2ccccc2)[nH]c2ccccc12`, in test [2], the inhibition was less than 10%.
Consider `O=C(NCCCCNc1ccc([N+](=O)[O-])c2nonc12)C(=O)c1c(-c2ccccc2)[nH]c2ccccc12`, for which the Ki in test [1] was found to be 42 nM. For the same compound, in test [2], the inhibition was less than 10%.
For the compound `O=C(NCCNc1ccc([N+](=O)[O-])c2nonc12)C(=O)c1c(-c2ccccc2)[nH]c2ccccc12`, the inhibition constant (Ki) in test [1] is 994 nM. The compound further came in with an inhibition in test [2] of less than 10%.
As for `CCCCCCN(CCCCCC)C(=O)C(=O)c1c(-c2ccc(F)cc2)[nH]c2ccccc12`, the result in test [3] and in test [4] was Active.
In test [1], `O=C(NCCCCCCNc1ccc([N+](=O)[O-])c2[n-][o+]nc12)C(=O)c1c(-c2ccccc2)[nH]c2ccccc12` gave an inhibitory constant (Ki) of 17 nM.

The term Ki denotes the equilibrium dissociation constant of an inhibitor or competing ligand from its target. In general, inhibition refers to the relative decrease from the control value, in per cent.
